Reference: ChEMBL document CHEMBL1153857, “1,4-Diazepanes derived from (S)-serine--homopiperazines with improved sigma(1) (sigma) receptor affinity and selectivity” (Eur J Med Chem, 2009)

Tests used:
[1] = target: Sigma non-opioid intracellular receptor 1 (Cavia porcellus, UniProt Q60492); test: Displacement of [3H](+)-pentazocine from sigma 1 receptor in guinea pig brain membrane by liquid scintillation analyzer; format: cell membranes
Summary of the method: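 Guinea pig brain membranes (about […] protein) incubated with 3 nM [3H]-pentazocine and at least 6 test concentrations in 50 mM Tris-HCl pH 7.4, 120 min at 37 °C. Filtration through PEI-presoaked GF/B filters, four cold-buffer washes, scintillation counting. Non-specific binding with excess haloperidol. Triplicates; IC50 by non-linear regression, Ki reported.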

[2] = Displacement of radioligand from phencyclidine binding site of NMDA receptor
Summary of the method: (§1)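 Competition binding, first screened at two test concentrations. Exact Ki determined only when binding inhibition at the higher concentration was considerable.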

[3] = Displacement of [3H]ditolylguanidine from sigma 2 receptor in rat liver membrane by liquid scintillation analyzer; format: cell membranes
Summary of the method: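 Rat liver membranes (about […] protein) incubated with 3 nM [3H]-ditolylguanidine plus 100 nM (+)-pentazocine to mask sigma1 sites, with at least 6 test concentrations, in 50 mM Tris-HCl pH 8.0, 120 min at 25 °C. Stopped with ice-cold 10 mM Tris pH 8.0, filtered on PEI-soaked GF/B, washed three times, scintillation counted. […] Triplicates; Ki reported.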

[4] = Selectivity for sigma 1 receptor in guinea pig brain membrane over sigma 2 receptor in rat liver membrane; format: cell membranes
[5] = target: Kappa-type opioid receptor (Homo sapiens, UniProt P41145); test: Displacement of [3H]U-69593 from kappa opioid receptor; summary of the method: as §1
Sequence of Kappa-type opioid receptor (P41145 whole entry): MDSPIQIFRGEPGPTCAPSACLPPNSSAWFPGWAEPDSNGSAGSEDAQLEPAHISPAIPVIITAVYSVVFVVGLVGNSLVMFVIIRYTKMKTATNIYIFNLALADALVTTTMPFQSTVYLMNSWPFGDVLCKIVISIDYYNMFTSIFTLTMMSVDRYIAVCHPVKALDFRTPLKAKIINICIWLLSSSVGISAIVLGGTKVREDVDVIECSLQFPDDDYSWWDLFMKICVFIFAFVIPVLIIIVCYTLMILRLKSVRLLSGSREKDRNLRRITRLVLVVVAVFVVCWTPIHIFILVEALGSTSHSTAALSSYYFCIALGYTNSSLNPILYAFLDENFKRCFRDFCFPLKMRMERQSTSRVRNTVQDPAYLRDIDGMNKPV

[6] = target: Mu-type opioid receptor (Homo sapiens, UniProt P35372); test: Displacement of radioligand from mu opioid receptor; summary of the method: as §1
Sequence of Mu-type opioid receptor (P35372 whole entry): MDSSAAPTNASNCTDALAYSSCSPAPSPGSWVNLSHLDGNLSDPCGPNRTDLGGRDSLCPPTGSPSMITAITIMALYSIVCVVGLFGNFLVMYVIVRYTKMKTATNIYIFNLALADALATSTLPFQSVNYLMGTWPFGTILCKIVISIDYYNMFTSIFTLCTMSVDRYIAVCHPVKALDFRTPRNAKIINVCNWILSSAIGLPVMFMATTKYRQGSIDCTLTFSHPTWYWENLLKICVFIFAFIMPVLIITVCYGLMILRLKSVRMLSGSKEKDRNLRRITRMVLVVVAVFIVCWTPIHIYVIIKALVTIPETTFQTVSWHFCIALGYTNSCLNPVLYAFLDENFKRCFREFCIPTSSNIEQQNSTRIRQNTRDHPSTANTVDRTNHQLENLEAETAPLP

Sequence of Sigma non-opioid intracellular receptor 1 (Q60492 whole entry): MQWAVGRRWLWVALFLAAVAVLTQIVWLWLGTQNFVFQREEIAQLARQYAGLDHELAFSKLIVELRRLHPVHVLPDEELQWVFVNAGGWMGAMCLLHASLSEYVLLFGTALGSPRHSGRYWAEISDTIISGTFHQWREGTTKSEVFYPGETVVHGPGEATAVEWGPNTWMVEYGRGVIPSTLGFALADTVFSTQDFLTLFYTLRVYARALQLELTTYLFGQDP

Compound: COC(CN1CCCN(Cc2ccccc2)[C@@H](CO)C1)OC
- Ki [1]: 0.32 µM
- IC50 [2]: > 10 µM
- Ki [3]: 9.01 µM
- Ratio Ki [4]: 28
- IC50 [5]: > 10 µM
- IC50 [6]: > 10 µM

Compound: OC[C@H]1CN(Cc2ccccc2)CCCN1Cc1ccccc1
- Ki [1]: 0.0074 µM
- IC50 [2]: > 10 µM
- Ki [3]: 0.374 µM
- Ratio Ki [4]: 53
- IC50 [5]: > 10 µM
- IC50 [6]: > 10 µM

Compound: COC(CN1CCN(Cc2ccccc2)[C@@H](CO)C1)OC
- Ki [1]: > 10 µM
- Ki [3]: > 10 µM

Compound: OC[C@H]1CN(Cc2ccccc2)CCN1Cc1ccccc1
- Ki [1]: 0.038 µM
- Ki [3]: 0.177 µM
- Ratio Ki [4]: 5
